Experimental data: ChEMBL document CHEMBL1137089, “Identification of putative agouti-related protein(87-132)-melanocortin-4 receptor interactions by homology molecular modeling and validation using chimeric peptide ligands” (J Med Chem, 2004)
*1 amine or outer side, *2 acyl side, *3 side chain or, on linkers, in order; H or OH if unused. Where a SMILES comes first, the peptide text is derived from it. Bridges are numbered along the chain shown (N, C = ends). [ ]: non-standard residue; d: D form. The star is where a group is joined. X4 = O=C(C(=O)[*:2])[C@H](Cc1ccccc1)N[*:1]; X3 = NN[C@@H](Cc1ccc(O)cc1)C(=O)*; Dap = NC[C@H](N)C(=O)O

Experiments:
Melanocortin receptor 5 = Melanocortin receptor 5 (Mus musculus, UniProt P41149); experiment: Effective concentration against mouse Melanocortin 5 receptor; format: functional
Melanocortin receptor 5, sequence (P41149 whole entry): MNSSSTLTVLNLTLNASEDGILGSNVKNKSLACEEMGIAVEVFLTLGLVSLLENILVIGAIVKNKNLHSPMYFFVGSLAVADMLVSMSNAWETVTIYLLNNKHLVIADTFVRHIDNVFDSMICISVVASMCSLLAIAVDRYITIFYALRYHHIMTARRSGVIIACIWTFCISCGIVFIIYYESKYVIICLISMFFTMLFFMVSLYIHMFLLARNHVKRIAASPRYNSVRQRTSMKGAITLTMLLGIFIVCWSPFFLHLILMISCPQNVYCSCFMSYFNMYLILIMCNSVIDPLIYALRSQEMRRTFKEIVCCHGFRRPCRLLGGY
Outline: (§1)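 HEK-293 cells stably expressing the mouse melanocortin receptor (G418 selection), transiently transfected with CRE/β-galactosidase reporter. EC50 by nonlinear least-squares fit; SEM from at least three independent experiments.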

[1] = target: Melanocyte-stimulating hormone receptor (Mus musculus, UniProt Q01727); experiment: Effective concentration against mouse Melanocortin 1 receptor; format: functional; outline: as §1
Melanocyte-stimulating hormone receptor, sequence (Q01727 whole entry): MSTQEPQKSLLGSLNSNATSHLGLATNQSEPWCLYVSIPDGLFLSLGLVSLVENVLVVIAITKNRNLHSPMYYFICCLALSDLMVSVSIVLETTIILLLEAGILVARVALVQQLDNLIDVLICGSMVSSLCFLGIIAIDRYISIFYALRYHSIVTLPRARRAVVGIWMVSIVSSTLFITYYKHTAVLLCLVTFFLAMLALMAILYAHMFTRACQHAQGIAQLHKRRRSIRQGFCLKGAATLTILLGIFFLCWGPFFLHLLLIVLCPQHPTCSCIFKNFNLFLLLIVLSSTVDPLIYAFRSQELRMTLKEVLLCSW

Melanocortin receptor 4 [2] = target: T1, Melanocortin receptor 4 (Mus musculus, UniProt P56450); experiment: Inhibitory concentration towards melanocortin MC4 receptor by displacing radioligand [125I]-hAGRP(87-132)
T1 sequence (P56450 whole entry): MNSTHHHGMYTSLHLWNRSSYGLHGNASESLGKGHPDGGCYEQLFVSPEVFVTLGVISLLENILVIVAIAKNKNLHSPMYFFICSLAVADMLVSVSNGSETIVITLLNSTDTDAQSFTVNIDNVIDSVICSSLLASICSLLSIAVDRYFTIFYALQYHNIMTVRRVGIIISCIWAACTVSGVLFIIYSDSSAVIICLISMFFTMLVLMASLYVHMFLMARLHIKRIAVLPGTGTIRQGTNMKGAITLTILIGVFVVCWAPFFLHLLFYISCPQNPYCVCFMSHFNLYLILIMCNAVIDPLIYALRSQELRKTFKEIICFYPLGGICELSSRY

Melanocortin receptor 4 [3] = target: T1, Melanocortin receptor 4; experiment: Effective concentration against mouse melanocortin MC4 receptor; format: functional; outline: as §1
Melanocortin receptor 4 [4] = target: T1, Melanocortin receptor 4; experiment: Inhibitory concentration towards melanocortin MC4 receptor by displacing radioligand [125I]NDP-MSH
Outline: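 Whole HEK-293 cells stably expressing the mouse MC4 receptor, plated at 0.3 × 10⁶ cells/well the day before. Cells washed, lysed in NaOH/Triton X-100, and counted by γ-counter. IC50 by nonlinear least-squares fit; duplicate wells, at least two independent experiments, mean ± SD.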

Melanocortin receptor 3 = Melanocortin receptor 3 (Mus musculus, UniProt P33033); experiment: Effective concentration against mouse Melanocortin 3 receptor; format: functional; details: for Kb: read-out: pA2 (converted); outline: as §1
Melanocortin receptor 3, sequence (P33033 whole entry): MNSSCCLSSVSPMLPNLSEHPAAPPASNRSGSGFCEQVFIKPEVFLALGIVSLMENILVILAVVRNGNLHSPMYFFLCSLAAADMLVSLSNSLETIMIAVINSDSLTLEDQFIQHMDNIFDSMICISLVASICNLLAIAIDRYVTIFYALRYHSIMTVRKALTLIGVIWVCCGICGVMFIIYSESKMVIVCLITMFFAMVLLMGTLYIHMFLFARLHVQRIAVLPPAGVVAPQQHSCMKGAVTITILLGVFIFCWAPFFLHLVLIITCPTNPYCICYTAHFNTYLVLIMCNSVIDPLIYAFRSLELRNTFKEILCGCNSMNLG

| EC50 (Melanocortin receptor 5) [µM] | EC50 [1] [µM] | IC50 (Melanocortin receptor 4 [2]) [µM] | EC50 (Melanocortin receptor 4 [3]) [µM] | IC50 (Melanocortin receptor 4 [4]) [µM] | SMILES | Kb (Melanocortin receptor 3) [µM] | EC50 (Melanocortin receptor 3) [µM] |
| --- | --- | --- | --- | --- | --- | --- | --- |
| 2.22 | 6.12 | > 10 | 15.9 | – | C[C@@H]1NC(=O)[C@H](CC(N)=O)NC(=O)[C@@H](Cc2ccccc2)NC(=O)[C@H](CCCNC(=N)N)NC(=O)[C@H](Cc2c[nH]c3ccccc23)NC(=O)[C@@H](NC(=O)[C@@H](N)Cc2ccc(O)cc2)CC(=O)NC[C@@H](C(=O)N[C@@H](Cc2ccc(O)cc2)C(N)=O)NC(=O)[C@H](Cc2ccccc2)NC1=O (H-YDWR[dF]NAF[Dap]Y-NH2; lactam 2-9) | – | – |
| 3.9 | 19.7 | 4.1 | 13.4 | 9.2 | C[C@@H]1NC(=O)[C@H](CC(N)=O)NC(=O)[C@H](Cc2c[nH]c3ccccc23)NC(=O)[C@H](CCCNC(=N)N)NC(=O)[C@H](Cc2ccccc2)NC(=O)[C@@H](NC(=O)[C@@H](N)Cc2ccc(O)cc2)CC(=O)NC[C@@H](C(=O)N[C@@H](Cc2ccc(O)cc2)C(N)=O)NC(=O)[C@H](Cc2ccccc2)NC1=O (H-YDFRWNAF[Dap]Y-NH2; lactam 2-9) | – | – |
| > 100 | 13.3 | – | > 100 | – | C[C@@H]1NC(=O)[C@H](CC(N)=O)NC(=O)[C@H](Cc2ccccc2)NC(=O)[C@H](Cc2ccccc2)NC(=O)[C@H](CCCNC(=N)N)NC(=O)[C@H](Cc2c[nH]cn2)NC(=O)[C@@H](NC(=O)[C@@H](N)Cc2ccc(O)cc2)CC(=O)NC[C@@H](C(=O)N[C@@H](Cc2ccc(O)cc2)C(N)=O)NC(=O)[C@H](Cc2ccccc2)NC1=O (H-YDHRFFNAF[Dap]Y-NH2; lactam 2-10) | – | – |
| – | – | 3.1 | – | 6.8 | C[C@@H]1NC(=O)[C@H](CC(N)=O)NC(=O)[C@H](Cc2c[nH]c3ccccc23)NC(=O)[C@H](CCCNC(=N)N)NC(=O)[C@@H](Cc2ccccc2)NC(=O)[C@@H](NC(=O)[C@@H](N)Cc2ccc(O)cc2)CC(=O)NC[C@@H](C(=O)N[C@@H](Cc2ccc(O)cc2)C(N)=O)NC(=O)[C@H](Cc2ccccc2)NC1=O (H-YD[dF]RWNAF[Dap]Y-NH2; lactam 2-9) | – | – |

The next lines start with the molecule.

| SMILES | EC50 (Melanocortin receptor 5) [µM] | EC50 [1] [µM] | IC50 (Melanocortin receptor 4 [2]) [µM] | EC50 (Melanocortin receptor 4 [3]) [µM] | IC50 (Melanocortin receptor 4 [4]) [µM] | Kb (Melanocortin receptor 3) [µM] | EC50 (Melanocortin receptor 3) [µM] |
| --- | --- | --- | --- | --- | --- | --- | --- |
| C[C@@H]1NC(=O)[C@@H](CC(N)=O)NC(=O)[C@H](Cc2ccccc2)NC(=O)[C@@H](Cc2ccccc2)NC(=O)[C@H](CCCN=C(N)N)NC(=O)[C@@H](NC(=O)[C@@H](N)Cc2ccc(O)cc2)CC(=O)NC[C@@H](C(=O)N[C@@H](Cc2ccc(O)cc2)C(=O)O)NC(=O)[C@@H](Cc2ccccc2)NC1=O | – | – | – | – | – | 2 | – |
| CSCC[C@@H]1NC(=O)[C@H](C)NC(=O)[C@H]([C@@H](C)O)NC(=O)CNC(=O)[C@H](CC(C)C)NC(=O)[C@H](CCCCN)NC(=O)[C@H](CCCN=C(N)N)NC(=O)[C@@H]2CSSSSC[C@@H]3NC(=O)[C@@H]4CCCN4C(=O)[C@H](C(C)C)NC(=O)[C@H](CCC(N)=O)NC(=O)[C@H](CCC(N)=O)NC(=O)CNC(=O)[C@H](CC(C)C)NC(=O)[C@@H]4CSSSSC[C@H](NC(=O)[C@H]([C@@H](C)O)NC(=O)[C@H](C)NC(=O)[C@H](CSSSSC[C@@H](C(=O)N[C@@H](CO)C(=O)N[C@@H](CCCN=C(N)N)C(=O)N[C@H](C(=O)O)[C@@H](C)O)NC(=O)[C@@H]5CCCN5C(=O)[C@H](CC(N)=O)NC1=O)NC(=O)[C@@H]1CCCN1C(=O)[C@H](CC(=O)O)NC(=O)[C@H](CSSSSC[C@H](N)C(=O)N[C@@H](C(C)C)C(=O)N[C@@H](CCCN=C(N)N)C(=O)N[C@@H](CC(C)C)C(=O)N[C@@H](Cc1c[nH]cn1)C(=O)N[C@@H](CCC(=O)O)C(=O)N[C@@H](CO)C(=O)N4)NC3=O)C(=O)N[C@@H](Cc1ccc(O)cc1)C(=O)N[C@H]1CSSSSC[C@H](NC(=O)[C@H](Cc3ccccc3)NC(=O)[C@H](C)NC(=O)[C@H](CC(N)=O)NC(=O)[C@H](Cc3ccccc3)NC(=O)[C@H](Cc3ccccc3)NC(=O)[C@H](CCCN=C(N)N)NC1=O)C(=O)N[C@@H](Cc1ccc(O)cc1)C(=O)N2 | – | > 100 | 0.00548 | – | – | 0.00126 | – |
| C[C@@H]1NC(=O)[C@H](CC(N)=O)NC(=O)[C@H](Cc2ccccc2)NC(=O)[C@H](CCCNC(=N)N)NC(=O)[C@H](Cc2c[nH]c3ccccc23)NC(=O)[C@@H](NC(=O)[C@@H](N)Cc2ccc(O)cc2)CC(=O)NC[C@@H](C(=O)N[C@@H](Cc2ccc(O)cc2)C(N)=O)NC(=O)[C@H](Cc2ccccc2)NC1=O (H-YDWRFNAF[Dap]Y-NH2; lactam 2-9) | – | – | 7.3 | – | 10.3 | – | – |
| C[C@@H]1NC(=O)[C@H](CC(N)=O)NC(=O)[C@H](Cc2ccccc2)NC(=O)[C@H](Cc2ccccc2)NC(=O)[C@H](CCCNC(=N)N)NC(=O)[C@@H](NC(=O)[C@@H](N)Cc2ccc(O)cc2)CC(=O)NC[C@@H](C(=O)N[C@@H](Cc2ccc(O)cc2)C(N)=O)NC(=O)[C@H](Cc2ccccc2)NC1=O | – | – | 3.2 | – | 4.8 | – | – |
| CNC(=O)C[C@@H]1NC(=O)[C@H](C)NC(=O)[C@H](C)NC(=O)[C@H](C)NC(=O)[C@@H](NC(=O)[C@H](Cc2ccc(O)cc2)NN)CC(=O)NC[C@@H](C(=O)N[C@@H](Cc2ccc(O)cc2)C(N)=O)NC(=O)C(=O)[C@H](Cc2ccccc2)NC(=O)[C@H](C)NC1=O (X3-DAAAD(NHMe)A[X4][Dap]Y-NH2; lactam 1-8) | – | – | – | – | – | – | > 100 |
